For 19 compounds, Activity, IC50 and zone of inhibition results are on record in ChEMBL document CHEMBL1140759, “Synthesis, anti-Toxoplasma gondii and antimicrobial activities of benzaldehyde 4-phenyl-3-thiosemicarbazones and 2-[(phenylmethylene)hydrazono]-4-oxo-3-phenyl-5-thiazolidineacetic acids” (Bioorg Med Chem, 2008).

In experiment [1] the test system is Toxoplasma gondii. In words: Antiparasitic activity against Toxoplasma gondii infected african green monkey Vero cells at 2 mM assessed as infected cells. Format: functional. The essentials:
(§1)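 Vero cells were infected with RH-strain tachyzoites (5:1 parasite:cell) for 1 h, washed with PBS, and grown 24 h at 37 °C in medium 199 with 5% FCS. Compound was then added for 24 h. Cells were fixed with Bouin's, stained with Giemsa, and at least 400 cells were counted by light microscopy for the percentage infected. Hydroxyurea and sulfadiazine served as references.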

In experiment [2] the test system is Toxoplasma gondii. Briefly: Antiparasitic activity against Toxoplasma gondii infected african green monkey Vero cells at 0.1 mM assessed as infected cells. It is filed as functional. The essentials: as §1
The test system of experiment [3] is Toxoplasma gondii. Briefly: Antiparasitic activity against Toxoplasma gondii infected african green monkey Vero cells at 5 mM assessed as infected cells. It is filed as functional. In a few lines:
as §1

Experiment [4] has as its system Toxoplasma gondii. Briefly: Antiparasitic activity against Toxoplasma gondii infected african green monkey Vero cells at 8 mM assessed as infected cells. It is filed as functional. The essentials:
as §1

For experiment [5], the system named is Toxoplasma gondii. In words: Antiparasitic activity against Toxoplasma gondii infected african green monkey Vero cells at 20 mM assessed as infected cells. It is filed as functional. The essentials: as §1
Experiment [6] deals with Vero. In words: Inhibition of uninfected african green monkey Vero cells. To be noted: Chlorocebus sabaeus. It is filed as cell-based.
Experiment [7] has as its system Toxoplasma gondii. Briefly: Inhibition of Toxoplasma gondii infected in african green monkey Vero cells. Format: functional, organism-based. The essentials:
(§2)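 Infected Vero cultures were exposed to compound at 0.01–30 mM for 24 h, in triplicate per assay. IC50 for infected cells and intracellular parasites was derived by non-linear regression, using trypan blue exclusion.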

In experiment [8] the test system is Toxoplasma gondii. In words: Inhibition of intracellular parasite Toxoplasma gondii. It is filed as functional, organism-based. In a few lines: as §2
Experiment [9] deals with Staphylococcus aureus. In words: Antimicrobial activity against Staphylococcus aureus at 300 ug/disc. Format: functional. The conditions noted are these: read-out: IZ. In a few lines:
(§3)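 Disc diffusion on agar plates inoculated with a standardized microbial suspension, with paper discs carrying known compound amounts. DMSO-only discs served as negative controls, and chloramphenicol, rifampicin (bacteria) or nistatin (fungi) as references. The read-out is the mean inhibition zone diameter in mm. Each run was done three times and repeated if results differed.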

In experiment [10] the test system is Bacillus subtilis. In words: Antimicrobial activity against Bacillus subtilis at 300 ug/disc. It is filed as functional. To be noted: read-out: IZ. In a few lines: as §3
For experiment [11], the system named is Micrococcus luteus. Briefly: Antimicrobial activity against Micrococcus luteus at 300 ug/disc. It is filed as functional. The conditions noted are these: read-out: IZ. In a few lines: as §3
Experiment [12] concerns Escherichia coli. Briefly: Antimicrobial activity against Escherichia coli at 300 ug/disc. Format: functional. The conditions noted are these: read-out: IZ. In a few lines: as §3
For experiment [13], the system named is Klebsiella pneumoniae. In words: Antimicrobial activity against Klebsiella pneumoniae at 300 ug/disc. Format: functional. To be noted: read-out: IZ. The essentials: as §3
Experiment [14] deals with Enterococcus faecalis. In words: Antimicrobial activity against Streptococcus faecalis at 300 ug/disc. It is filed as functional. The conditions noted are these: read-out: IZ. The essentials:
as §3

In experiment [15] the test system is Mycolicibacterium phlei. Briefly: Antimicrobial activity against Mycobacterium phlei at 300 ug/disc. It is filed as functional. The conditions noted are these: read-out: IZ. The essentials:
as §3

In experiment [16] the test system is Mycolicibacterium smegmatis. Briefly: Antimicrobial activity against Mycobacterium smegmatis at 300 ug/disc. The conditions noted are these: read-out: IZ. Format: functional. The essentials:
as §3

Experiment [17] relates to Mycobacterium tuberculosis. Briefly: Antimicrobial activity against Mycobacterium tuberculosis at 300 ug/disc. It is filed as functional. The conditions noted are these: read-out: IZ. In a few lines: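 Agar disc diffusion: paper discs loaded with compound placed on agar plates seeded with a standardised microbial suspension. DMSO-only discs served as negative control. Chloramphenicol and rifampicin (bacteria) or nistatin (fungi) gave reference zones. Read-out was mean zone of inhibition diameter (mm). Each experiment was run three times and repeated if results differed.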

Usually IC50 stands for the concentration needed to halve the response being measured.

Regarding `Cc1ccc(/C=N/N=C2\SC(CC(=O)O)C(=O)N2c2ccccc2)cc1` (stereo unspecified), the Activity in experiment [1] is 1.23%; in experiment [2], 39.2%; in experiment [3], 0%; in experiment [4], 0%; in [5] it was 0%. In addition, the IC50 worked out at 1000 µM in [6], 100 µM in [7] and 50 µM in experiment [8]. For the same compound, the zone of inhibition at 300 µg/disc in experiment [9] was less than 7 mm; in experiment [10] it was less than 7 mm; in [11] it was 16 mm; in [12], less than 7 mm; in experiment [13], less than 7 mm; in experiment [14], 12 mm. The zone of inhibition at 300 µg/disc in experiment [15], in experiment [16] and in experiment [17] was less than 7 mm throughout.
With `S=C(N/N=C/c1cccc(Cl)c1)Nc1ccccc1`, the Activity in experiment [1] is 60.69%; in experiment [2] it was 44.52%; in experiment [3], 52.06%; in experiment [4] it was 24.49%; in experiment [5] it was 0%. In addition, the IC50 in [6] is 10000 µM; in [7] it was 7000 µM; in experiment [8], 3000 µM.
Take `S=C(N/N=C/c1ccc(Cl)cc1)Nc1ccccc1`: the Activity in experiment [1] came out at 34.8%; in [2], 70.01%; in experiment [3], 38.7%; in experiment [4], 21.05%; in experiment [5], 0%. The half-maximal inhibitory concentration (IC50) turned out to be 10000 µM in experiment [6], 7000 µM in [7] and 1500 µM in experiment [8].
In the case of `NC(=O)NO` [HYDROXYUREA], the Activity in experiment [1] turned out to be 22.78%; in experiment [2], 58.23%; in experiment [3], 10.4%; in experiment [4], 7.37%; in experiment [5] it was 0%. Further, the IC50 in [6] came out at 1000 µM; in experiment [7] it was 500 µM; in [8], 100 µM.
As for `Fc1ccccc1/C=N/NC(=S)Nc1ccccc1`, the Activity in experiment [1] turned out to be 28.13%; in experiment [2], 91.5%; in experiment [3], 14.32%; in experiment [4] it was 29.29%; in [5] it was 0%. The results for the IC50 in experiment [6], in [7] and in experiment [8] were 4000 µM, 1500 µM and 1000 µM, respectively.
As for `Cc1ccc(/C=N/NC(=S)Nc2ccccc2)cc1`, the Activity was found to be 36.78% in [1]; 51.08% in experiment [2]; 27.84% in experiment [3]; 2.96% in experiment [4]; 0% in experiment [5]. Also, the half-maximal inhibitory concentration (IC50) in experiment [6] was 8000 µM; in experiment [7] it was 4000 µM; in experiment [8] it was 3000 µM.
On to `COc1cccc(/C=N/NC(=S)Nc2ccccc2)c1`, for which the Activity is 34.82% in [1]; 53.6% in experiment [2]; 9.7% in experiment [3]; 5.9% in experiment [4]; 0% in experiment [5]. Further, the IC50 in experiment [6] came out at 5000 µM; in experiment [7], 2000 µM; in experiment [8], 1000 µM.
`Fc1ccc(/C=N/NC(=S)Nc2ccccc2)cc1`: the Activity in experiment [1] is 35.2%; in experiment [2], 46.59%; in experiment [3], 28%; in experiment [4] it was 19.83%; in experiment [5] it was 0%. For the same compound, the IC50 was determined as 10000 µM in [6], 2000 µM in experiment [7] and 1000 µM in experiment [8].
`COc1ccc(/C=N/NC(=S)Nc2ccccc2)cc1`: the Activity in experiment [1] is listed as 29.39%; in experiment [2] it was 50.43%; in [3] it was 19%; in experiment [4] it was 12.36%; in experiment [5], 0%. Besides, the IC50 turned out to be 6000 µM in [6], 2000 µM in [7] and 1000 µM in experiment [8].
As for `COc1ccc(/C=N/NC(=S)Nc2ccccc2)c(OC)c1`, the Activity in experiment [1] is on record as 41.44%; in [2] it was 73%; in experiment [3], 9.2%; in experiment [4], 3.6%; in experiment [5] it was 1.49%. Besides, the half-maximal inhibitory concentration (IC50) in experiment [6] is 5000 µM; in experiment [7], 2000 µM; in experiment [8] it was 2000 µM.
Turning to `Nc1ccc(S(=O)(=O)Nc2ncccn2)cc1` [SULFADIAZINE], the Activity is reported as 48.71% in [1]; 53.84% in [2]; 29.55% in experiment [3]; 6.84% in [4]; 0% in [5]. Moreover, the IC50 in [6] was determined as 8000 µM; in experiment [7], 3000 µM; in experiment [8], 3000 µM.
Take `COc1cc(/C=N/NC(=S)Nc2ccccc2)ccc1O`: the Activity amounted to 19.7% in experiment [1]; 80.05% in experiment [2]; 19.3% in experiment [3]; 2.6% in experiment [4]; 0% in [5]. Besides, the IC50 in experiment [6] was 6000 µM; in experiment [7], 1000 µM; in experiment [8] it was 100 µM.
Regarding `CN(C)c1ccc(/C=N/NC(=S)Nc2ccccc2)cc1`, the Activity in experiment [1] came out at 35.81%; in experiment [2], 76.14%; in experiment [3], 18.14%; in [4], 13.46%; in experiment [5] it was 0%. Further, the IC50 in [6] is 6000 µM; in experiment [7], 2000 µM; in experiment [8] it was 1000 µM.
`S=C(N/N=C/c1ccc(Cl)c(Cl)c1)Nc1ccccc1`: the Activity in experiment [1] is listed as 38.02%; in experiment [2], 49.18%; in experiment [3] it was 21.96%; in experiment [4] it was 4.54%; in experiment [5] it was 0%. Besides, the IC50 turned out to be 6000 µM in [6], 5000 µM in experiment [7] and 2000 µM in experiment [8].
For the compound `S=C(N/N=C/c1ccccc1)Nc1ccccc1`, the Activity in experiment [1] amounted to 77.82%; in experiment [2] it was 82.5%; in experiment [3], 31.83%; in experiment [4], 13.52%; in [5], 0%. In addition, the figures for the IC50 in [6], in [7] and in experiment [8] were 5000 µM, 5000 µM and 4000 µM, respectively.
As for `CC(C)(C)c1cc(/C=N/NC(=S)Nc2ccccc2)cc(C(C)(C)C)c1O`, the Activity in experiment [1] turned out to be 64.07%; in experiment [2] it was 63.44%; in experiment [3] it was 30.51%; in [4], 6.42%; in experiment [5], 0%. Besides, the figures for the half-inhibitory concentration (IC50) in experiment [6], in [7] and in experiment [8] were 10000 µM, 5000 µM and 4000 µM, respectively.
`Cc1cccc(/C=N/NC(=S)Nc2ccccc2)c1`: the Activity in [1] is on record as 39.82%; in [2], 66.23%; in experiment [3] it was 26.86%; in [4], 22.72%; in experiment [5], 0%. For the same compound, the values for the concentration for half-maximal inhibition (IC50) in experiment [6], in [7] and in experiment [8] were 5000 µM, 5000 µM and 2000 µM, respectively.
For the compound `S=C(N/N=C/c1ccc(Cl)cc1Cl)Nc1ccccc1`, the Activity in experiment [1] stood at 33.28%; in experiment [2], 49.33%; in experiment [3], 31.32%; in experiment [4], 12.08%; in experiment [5], 0%. The IC50 amounted to 6000 µM in experiment [6], 2000 µM in [7] and 1000 µM in [8].
Consider `COc1cc(/C=N/NC(=S)Nc2ccccc2)cc(OC)c1OC`, for which the Activity is 72.04% in experiment [1]; 76.37% in experiment [2]; 24.32% in experiment [3]; 23.17% in experiment [4]; 0% in [5]. The 50% inhibitory concentration (IC50) in experiment [6] was determined as 10000 µM; in [7], 3000 µM; in experiment [8], 2000 µM.
